Test results as given in paper PMC11352836 (Science Advances, 2024).
Values belong to the molecule of their own block, whether it stands above or below them. Peptide text beside a SMILES is read from it. * marks the point of attachment. Cbz = O=C(OCc1ccccc1)*

Legend:
ENL [1] = target: T1, ENL (Homo sapiens, UniProt Q03111); assay type: cell-based; settings: MV4;11 cells pretreated 1 hour, then 100 nM MS41 for 2 hours
T1 sequence (Q03111 1-559): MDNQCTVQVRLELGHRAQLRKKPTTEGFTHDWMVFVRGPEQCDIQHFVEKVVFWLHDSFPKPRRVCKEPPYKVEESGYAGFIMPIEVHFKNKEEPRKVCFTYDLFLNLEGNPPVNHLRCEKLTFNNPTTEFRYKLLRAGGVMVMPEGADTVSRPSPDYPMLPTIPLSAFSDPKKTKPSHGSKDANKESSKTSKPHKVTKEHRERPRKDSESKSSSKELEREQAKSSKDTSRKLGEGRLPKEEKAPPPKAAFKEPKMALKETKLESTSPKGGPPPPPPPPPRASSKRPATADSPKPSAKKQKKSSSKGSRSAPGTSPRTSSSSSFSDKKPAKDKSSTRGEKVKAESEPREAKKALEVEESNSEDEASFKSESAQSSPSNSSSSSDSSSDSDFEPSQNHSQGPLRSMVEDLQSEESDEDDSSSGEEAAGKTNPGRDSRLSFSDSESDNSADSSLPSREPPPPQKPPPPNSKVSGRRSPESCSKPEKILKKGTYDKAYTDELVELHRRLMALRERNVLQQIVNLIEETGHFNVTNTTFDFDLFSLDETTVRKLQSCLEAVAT
Method in brief: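 MV4;11 cells were pretreated 1 h with graded concentrations of a YEATS-domain ligand, a VHL ligand, proteasome inhibitor MG132, or neddylation inhibitor MLN4924, then given 100 nM test compound for 2 h. Separately, control-sgRNA or VHL-sgRNA MV4;11 cells got graded test compound for 24 h. ENL and VHL were read by immunoblot.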

ENL [2] = target: T1, ENL; assay: Endogenous ENL degradation by immunoblotting in human leukemia cell lines; assay type: cell-based; settings: MV4;11 cells; 1 nM to 10 μM, 6 and 24 hours
Method in brief: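 MV4;11 and Jurkat cells were treated with DMSO or graded test-compound concentrations for 6 or 24 h. Cells were lysed in Tris/250 mM NaCl/0.5% Triton X-100/glycerol buffer with DTT and protease inhibitors. Bradford-equalised lysates were immunoblotted for ENL, with β-actin as loading control.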

MV4;11 cells [3] = assay: MS-based global quantitative; assay type: cell-based, human; settings: MV4;11, 100 nM, 2 or 6 hours; cutoff P value <0.05 and fold change >1.5
Method in brief: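 MV4;11 cells (10^6 per sample, three biological replicates) were exposed to 100 nM test compound or DMSO for 2 or 6 h. Pellets were solubilised in 8 M urea/50 mM Tris pH 8.0, reduced with 5 mM DTT and alkylated with 15 mM iodoacetamide. After fourfold dilution, samples were digested with trypsin (1:100, overnight, RT), desalted on C18 and analysed by nanoLC-MS. Proteins with ≥2 razor+unique peptides were compared by two-sample t test.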

MV4;11 cells [4] = assay: Cell cycle and apoptosis assay; assay type: cell-based, human; settings: MV4;11, 100 nM
Method in brief: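 Cells were harvested at set time points. For cell cycle, cells in HBSS/2% FBS were fixed with dropwise ice-cold 70% ethanol and stained with DAPI. For apoptosis, cells were PBS-washed at 1×10^6 cells/ml in binding buffer, stained with FITC-annexin V plus propidium iodide for 15 min at RT, and run on flow cytometry within 1 h.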

MV4;11 cells [5] = assay: RT-qPCR of ENL target genes and ENL in MV4; assay type: cell-based, human; settings: MV4;11, 24 hours
KASUMI1 cells = assay: Colony formation assay; assay type: cell-based, human; settings: KASUMI1, 100 nM, 10 days
MV4;11 cells [6] = assay: RNA-seq analysis in MV4; assay type: cell-based, human; settings: MV4;11, 6 and 24 hours
HEK293 cells = assay: RT-qPCR of HOXA11 and HOXA13 in HEK293 cells expressing ENL mutants; assay type: cell-based, human; settings: HEK293 stable cells, 100 nM, 72 hours
Method in brief: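 HEK293 stable lines expressing ENL mutants were treated with DMSO, 100 nM test compound or 100 nM controls for 72 h. HOXA11 and HOXA13 mRNA was measured by RT-qPCR in three independent experiments, reported as mean ± SEM with Student's t test.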

SEMK2 cells = assay: Cell viability assay; assay type: cell-based, human; settings: SEMK2, 6 days
RS4;11 cells = assay: Cell viability assay; assay type: cell-based, human; settings: RS4;11, 6 days
MV4;11 cells [7] = assay: Cell viability assay; assay type: cell-based, human; settings: MV4;11, 6 days
ENL YEATS domain = target: T2, ENL YEATS domain (Homo sapiens, UniProt Q03111); assay: AlphaScreen assay, ENL YEATS-H3K9ac interaction; assay type: binding
T2 sequence (Q03111 1-145): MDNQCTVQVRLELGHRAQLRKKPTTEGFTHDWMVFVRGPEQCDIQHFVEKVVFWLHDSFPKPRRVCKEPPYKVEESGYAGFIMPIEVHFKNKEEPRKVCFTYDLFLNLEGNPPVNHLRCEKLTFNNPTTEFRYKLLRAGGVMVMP

IKZF1 = settings: cited from earlier work
ENL [8] = settings: cited from earlier work
[9] = test system: xenograft leukemia models; settings: cited from earlier work
[10] = cited from earlier work
MV4;11 cells [11] = assay: Drug synergy test, MS41 with doxorubicin; assay type: cell-based, human; settings: MV4;11, cotreatment, 6 days
Method in brief: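 MV4;11 cells were given DMSO, test compound, doxorubicin, or the combination at graded concentrations for 6 days. Viability was read by CellTiter-Glo luminescence.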

effect of pretreatment on MS41-mediated ENL degradation (ENL [1]): effectively blocked
Compound: CC(C)C[C@@H](C=O)NC(=O)[C@H](CC(C)C)NC(=O)[C@H](CC(C)C)NC(=O)OCc1ccccc1 [MG132] (Cbz-Leu-Leu-Leu-aldehyde)

effect of pretreatment on MS41-mediated ENL degradation (ENL [1]): effectively blocked
Compound: NS(=O)(=O)OC[C@@H]1C[C@@H](n2ccc3c(N[C@H]4CCc5ccccc54)ncnc32)C[C@@H]1O [MLN4924]

IC50 (ENL YEATS domain): 117 nM
Compound: Cc1ncsc1-c1ccc([C@H](C)NC(=O)[C@H]2C[C@H](O)CN2C(=O)[C@@H](NC(=O)CCCCCCCCCNC(=O)c2ccc3c(c2)[C@H](NC(=O)c2cc(-c4ccc(C(=O)N(C)C)c(O)c4)on2)CC3)C(C)(C)C)cc1 [MS41N]
endogenous ENL protein degradation (immunoblot) (ENL [2]): did not induce ENL degradation, even at 10 μM
proteome-wide selectivity (change in protein abundance) (MV4;11 cells [3]): did not substantially alter the abundance of any proteins
apoptosis (MV4;11 cells [4]): had no such effects
cell cycle profile (MV4;11 cells [4]): had no such effects
mRNA levels of ENL (RT-qPCR) (MV4;11 cells [5]): did not affect mRNA levels of ENL
clonogenic potential (colony formation) (KASUMI1 cells): but not MS41N or PFI-6
changes in gene expression (RNA-seq) (MV4;11 cells [6]): did not induce substantial changes in gene expression
HOXA11 and HOXA13 gene expression induced by ENL mutants (HEK293 cells): had no or only minor effects on HOXA11 and HOXA13 gene expression
cell growth suppression (SEMK2 cells): did not suppress cell growth
cell growth suppression (RS4;11 cells): did not suppress cell growth
cell growth suppression (MV4;11 cells [7]): did not suppress cell growth

Compound: O=C(COc1cccc2c1C(=O)N(C1CCC(=O)NC1=O)C2=O)NCCOCCOCCNS(=O)(=O)Nc1cccc(-c2cn3cc(C(=O)NC4CCC4)ccc3n2)c1 (centres unmarked) [SR-1114]
IKZF1 degradation (off-target) (IKZF1): concurrent degradation of IKZF1
ENL depletion (ENL [8]): able to induce ENL depletion

Compound: C[C@H]1CCCN1Cc1cc2cnc(NC(=O)c3ccc4c(cnn4C)c3)cc2[nH]1 [TDI-11055]
in vivo efficacy [9]: in vivo efficacy in xenograft leukemia models

effect of pretreatment on MS41-mediated ENL degradation (ENL [1]): hindered MS41-mediated ENL degradation
Compound: Cc1ncsc1-c1ccc(CNC(=O)[C@@H]2C[C@@H](O)CN2C(=O)[C@@H](NC(=O)C2(C#N)CC2)C(C)(C)C)cc1 [VH298]

Compound: Cc1ncsc1-c1ccc(CNC(=O)[C@@H]2C[C@@H](O)CN2C(=O)[C@@H](NC(=O)CCOCCNC(=O)c2ccc3c(c2)[C@H](NC(=O)c2cc(-c4ccc(C(=O)N(C)C)c(O)c4)on2)CC3)C(C)(C)C)cc1 [compound 1]
antitumor activity [10]: exhibiting antitumor activity

Compound: COc1cccc2c1C(=O)c1c(O)c3c(c(O)c1C2=O)C[C@@](O)(C(=O)CO)C[C@@H]3O[C@H]1C[C@H](N)[C@H](O)[C@H](C)O1 [doxorubicin]
interaction of MS41 and doxorubicin (Bliss independence model) (MV4;11 cells [11]): strong synergistic effect
